Results published in ChEMBL document CHEMBL4038304, “Chiral Indolylarylsulfone Non-Nucleoside Reverse Transcriptase Inhibitors as New Potent and Broad Spectrum Anti-HIV-1 Agents” (J Med Chem, 2017).

Key:
[1] = tested on: Human immunodeficiency virus 1; assay: Antiviral activity against HIV1 harboring reverse transcriptase K103N mutant infected in human […] cells assessed as protection against virus-induced cytopathic effect measured on day 5 post infection by MTT assay; assay type: functional, cell-based; details: Human immunodeficiency virus 1, 120 h
[2] = tested on: Human immunodeficiency virus 1; assay: Ratio of EC50 for HIV-1 harboring reverse transcriptase K103N mutant infected in human MT4 cells to EC50 for HIV1 NL4-3 infected in human MT4 cells; assay type: functional
Outline: (§1)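 Fold change calculated as EC50 against the stated resistant mutant HIV-1 strain divided by EC50 against wild-type NL4-3. Both EC50s come from MTT read-out of virus-induced death in MT-4 cells, mean of two to three independent experiments each in triplicate.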

[3] = Selectivity index, ratio of CC50 for human MT4 cells to EC50 for HIV1 NL4-3 infected in human MT4 cells; assay type: toxicity, cell-based; details: read-out: Ratio CC50/EC50
Outline: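 SI computed as CC50/EC50, using the MTT-based CC50 in uninfected MT-4 cells and the MTT-based EC50 against HIV-1 NL4-3-induced cell death in MT-4 cells. Experiments were run in triplicate, two to three times.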

[4] = tested on: Human immunodeficiency virus 1; assay: Antiviral activity against HIV1 harboring reverse transcriptase Y188L mutant infected in human […] cells assessed as protection against virus-induced cytopathic effect measured on day 5 post infection by MTT assay; assay type: functional, cell-based; details: Human immunodeficiency virus 1, 120 h
[5] = tested on: Human immunodeficiency virus 1; assay: Antiviral activity against HIV1 harboring reverse transcriptase Y181C mutant infected in human […] cells assessed as protection against virus-induced cytopathic effect measured on day 5 post infection by MTT assay; assay type: functional, cell-based; details: Human immunodeficiency virus 1, 120 h
[6] = Cytotoxicity against human MT4 cells assessed as cell viability by MTT assay; assay type: cell-based
Outline: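 Uninfected MT-4 cells scored for viability by MTT. […] Values are means of two to three independent experiments, each run in triplicate.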

[7] = tested on: Human immunodeficiency virus 1; assay: Ratio of EC50 for HIV-1 harboring reverse transcriptase Y188L mutant infected in human MT4 cells to EC50 for HIV1 NL4-3 infected in human MT4 cells; assay type: functional; outline: as §1
[8] = tested on: Human immunodeficiency virus 1; assay: Ratio of EC50 for HIV-1 harboring reverse transcriptase Y181C mutant infected in human MT4 cells to EC50 for HIV1 NL4-3 infected in human MT4 cells; assay type: functional; outline: as §1
[9] = tested on: Human immunodeficiency virus 1; assay: Antiviral activity against HIV1 NL4-3 infected in human […] cells assessed as protection against virus-induced cytopathic effect measured on day 5 post infection by MTT assay; assay type: functional, cell-based; details: Human immunodeficiency virus 1, NL4-3, 120 h
Outline: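 Values are means of two to three independent experiments, each run in triplicate. The lowest detectable concentration is reported where activity fell below the assay limit.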

[10] = tested on: Human immunodeficiency virus 1; assay: Antiviral activity against HIV1 harboring reverse transcriptase K103N /[…] double mutant infected in human […] cells assessed as protection against virus-induced cytopathic effect measured on day 5 post infection by MTT assay; assay type: functional, cell-based; details: Human immunodeficiency virus 1, 120 h
[11] = tested on: Human immunodeficiency virus 1; assay: Ratio of EC50 for HIV-1 harboring reverse transcriptase K103N/[…] double mutant infected in human MT4 cells to EC50 for HIV1 NL4-3 infected in human MT4 cells; assay type: functional; outline: as §1

SMILES | EC50 [1] [nM] | Ratio EC50 [2] | selectivity ratio [3] | EC50 [4] [nM] | EC50 [5] [nM] | CC50 [6] [nM] | Ratio EC50 [7] | Ratio EC50 [8] | EC50 [9] [nM] | EC50 [10] [nM] | Ratio EC50 [11]
Cc1cc(C)cc(S(=O)(=O)c2c(C(=O)NCC(=O)NCCn3c(C)cnc3[N+](=O)[O-])[nH]c3ccc(Cl)cc23)c1 | 279 | 1395 | 144000 | 2320 | 17 | 24500 | 11605 | 85 | 0.2 | 4680 | 23285
Cc1cc(C)cc(S(=O)(=O)c2c(C(=O)NCC(=O)NCc3ccncc3)[nH]c3ccc(Cl)cc23)c1 | 190 |  | > 245000 | 1400 | 20 | > 48900 |  | 100 | 0.2 | 6090 | 30430
Cc1cc(C)cc(S(=O)(=O)c2c(C(=O)NC(C)c3cc(F)cc(F)c3)[nH]c3ccc(Cl)cc23)c1 (racemic) | 1.2 | 2 | > 82800 |  | 716 | > 49700 |  | 1198 | 0.6 | > 49700 | >82843
Cc1cc(C)cc(S(=O)(=O)c2c(C(=O)NCC(=O)NCc3ccccc3F)[nH]c3ccc(Cl)cc23)c1 | 1330 | 1894 | > 78900 | 6160 | 1.3 | > 47300 | 10258 | 1.9 | 0.6 | > 47300 | >72248
Cc1cc(C)cc(S(=O)(=O)c2c(C(=O)NC(C)c3ccccc3F)[nH]c3ccc(Cl)cc23)c1 (racemic) | 0.7 | 1 | > 73600 | 969 | 103 | > 51500 | >1384 | >147 | 0.7 | 3960 | >5656
Cc1cc(C)cc(S(=O)(=O)c2c(C(=O)NC(C)C(=O)NCc3ccco3)[nH]c3ccc(Cl)cc23)c1 (racemic) | 1.9 | 3 | > 40400 | 2430 | 27 | 24200 | 4053 | 45 | 0.6 | 4510 | >7521
Cc1ccnc2c1NC(=O)c1cccnc1N2C1CC1 [NEVIRAPINE] | > 3760 |  |  | > 3760 | > 3760 | > 18800 |  |  | 112 | > 3760 | 
Cc1cc(C)cc(S(=O)(=O)c2c(C(=O)NCC(=O)N[C@@H](C)c3ccncc3)[nH]c3ccc(Cl)cc23)c1 | 438 |  |  | 3050 | 2.5 |  |  |  | 0.7 | 4630 | 
Cc1cc(C)cc(S(=O)(=O)c2c(C(=O)NC(CF)c3ccccc3)[nH]c3ccc(Cl)cc23)c1 (racemic) | 0.7 | 1 | > 70300 |  | 82 | 49200 |  | 117 | 0.7 | 27300 | 39030
Cc1cc(C)cc(S(=O)(=O)c2c(C(=O)NCC(=O)N[C@H](C)c3ccncc3)[nH]c3ccc(Cl)cc23)c1 | 152 |  |  | 3270 | 5.71 |  |  |  | 0.7 | 12200 | 
